Test results as given in paper PMC4161282 (Bioconjugate chemistry, 2013).
≈ marks a conversion by molar mass, not a printed value. Where “and” joins values, the source holds several entries; their conditions need not be identical. Equal values may be shown once.

Columns and labels:
GFP-aldehyde 4a = GFP-aldehyde 4a (Aequorea victoria, UniProt P42212); test: Kinetic analysis of protein labeling via oxime ligation; settings: catalyst 100 mM, 4a 10 µM, 1 50 µM
[1] = Kinetic analysis of oxime ligation between 2-pentanone and aminooxy-dansyl 1; settings: for kobs: 2-pentanone 5.0 mM, 1 150 µM; for kobs/kobs(aniline): vs 100 mM aniline
[2] = Catalyst screening: oxime ligation of citral with aminooxy-dansyl 1; settings: catalyst 25 mM; for kobs / kobs/kobs(aniline) / t1/2: citral 50 µM; for kobs: aminooxy-dansyl 1 100 µM, PB pH 7.0, rt; for kobs/kobs(aniline) / t1/2: 1 100 µM; for catalytic efficiency compared with aniline: screening
[3] = Effect of catalyst concentration on kobs, oxime ligation of citral with 1; settings: citral 30 µM, 1 100 µM
DHFR^2 M174pAcF = test: PEGylation of ketone-containing protein with aminooxy-PEG 12; settings: catalyst 100 mM, protein 7 µM, aminooxy-PEG 5 mM, pH 7, rt
[4] = Approximate solubility in phosphate buffer; settings: for solubility: phosphate buffer, pH 7, aqueous buffer
Aldehyde-GFP 4a = Aldehyde-GFP 4a (Aequorea victoria, UniProt P42212); test: Immobilization of aldehyde-GFP 4a from crude cell lysate onto hydrazide beads; settings: catalyst 100 mM
immobilized GFP = immobilized GFP (Aequorea victoria, UniProt P42212); test: Kinetic analysis of hydrazone-oxime exchange; settings: catalyst 100 mM, aminooxy fluorophore 5 1 mM
aldehyde-CNTF 9 = biological target: T1, aldehyde-CNTF 9 (Homo sapiens, UniProt P26441); test: Rate analysis of coupling between aldehyde-CNTF 9 and aminooxy 5; settings: catalyst 80 mM, 9 50 µM, 5 600 µM, 5 min
T1 sequence (P26441 1-200): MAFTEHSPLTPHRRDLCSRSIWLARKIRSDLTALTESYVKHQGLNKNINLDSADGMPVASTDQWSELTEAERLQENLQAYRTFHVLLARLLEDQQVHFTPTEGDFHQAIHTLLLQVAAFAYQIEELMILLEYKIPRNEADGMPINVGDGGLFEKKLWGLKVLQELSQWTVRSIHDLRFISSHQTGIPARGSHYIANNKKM
Procedure, shortened: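 Run at rt and started by adding aldehyde-bearing CNTF (stock 60 µM in 50 mM Tris-HCl, pH 7.5). Aliquots were taken every 5 min into SDS loading buffer and flash-frozen in liquid nitrogen. Samples were heated at 98 °C for 4 min, then analysed by SDS-PAGE.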

[5] = phosphate buffer (0.1 M), pH 7.0, rt

SMILES | kobs [2] [M⁻¹ s⁻¹] | kobs ([3]; catalyst 25 mM) [M⁻¹ s⁻¹] | kobs/[cat.] ([3]; catalyst 25 mM) [ms^−1 M^−2] | kobs ([3]; catalyst 35 mM) [M⁻¹ s⁻¹] | kobs/[cat.] ([3]; catalyst 35 mM) [ms^−1 M^−2] | kobs ([3]; catalyst 42 mM) [M⁻¹ s⁻¹] | kobs/[cat.] ([3]; catalyst 42 mM) [ms^−1 M^−2] | kobs/[cat.] ([3]; catalyst 50 mM) [ms^−1 M^−2] | Approximate Solubility [4, 5] | kobs/kobs(aniline) [2] | catalytic efficiency compared with aniline [2] | t1/2 [2] [min] | also measured
Nc1ccccc1 [Aniline, aniline, reference compound] | 24.4 ± 0.5 | 24.3 ± 0.2 | 0.97 | 33.5 ± 0.2 | 0.96 | 36.9 ± 0.3 | 0.88 | 0.97 | 100 mM |  |  |  | extent of reaction (labeling) in about 90 s (GFP-aldehyde 4a): < 7%; kobs (GFP-aldehyde 4a): 10.3 M⁻¹ s⁻¹; kobs ([1]; catalyst 100 mM): 0.082 M⁻¹ s⁻¹ and 0.082 ± 0.0007 M⁻¹ s⁻¹; kobs ([3]; catalyst 50 mM): 48.6 ± 0.2 M⁻¹ s⁻¹; kobs ([3]; catalyst 50 mM, listed as aniline): 48.9 M⁻¹ s⁻¹ and 48.6 M⁻¹ s⁻¹; effect on PEGylation reaction rate (DHFR^2 M174pAcF): did not have a significant effect on the reaction rate; solubility ([4]; Approximate Solubility, phosphate buffer (0.1 M), pH 7.0, rt): ~100 mM (≈ 9310 µg/mL); time to complete immobilization (Aldehyde-GFP 4a): less than 45 min; kobs of immobilized protein release (immobilized GFP): 0.0159 h⁻¹
Nc1cccc(O)c1 [m-Aminophenol, m-aminophenol] | 23.9 ± 0.5 |  |  |  |  |  |  |  |  | 0.98 |  |  | 
Nc1cccc(N)c1 [m-Phenylene-diamine, m-phenylenediamine] |  | 38.7 ± 0.1 | 1.55 | 58.3 ± 0.3 | 1.66 | 65.6 ± 0.6 | 1.56 | 1.56 |  |  |  |  | kobs ([1]; catalyst 100 mM, listed as mPDA): 0.20 ± 0.0016 M⁻¹ s⁻¹; kobs/kobs(aniline) ([1]; catalyst 100 mM): 2.41; kobs ([1]; catalyst 300 mM): 0.36 ± 0.0042 M⁻¹ s⁻¹; kobs/kobs(aniline) ([1]; catalyst 300 mM): 4.45; kobs ([1]; catalyst 500 mM): 0.73 ± 0.0071 M⁻¹ s⁻¹; kobs/kobs(aniline) ([1]; catalyst 500 mM): 8.89; kobs ([1]; catalyst 700 mM): 1.17 ± 0.013 M⁻¹ s⁻¹; kobs/kobs(aniline) ([1]; catalyst 700 mM): 14.3; kobs ([1]; catalyst 900 mM): 1.69 ± 0.022 M⁻¹ s⁻¹; kobs/kobs(aniline) ([1]; catalyst 900 mM): 20.7; extent of protein labeling (Coomassie gel) (aldehyde-CNTF 9): almost all of the protein was labeled; kobs ([3]; catalyst 50 mM, listed as mPDA): 78.2 ± 0.7 M⁻¹ s⁻¹
Nc1ccccc1C(=O)O [o-Aminobenzoic acid, o-aminobenzoic acid] | 24.8 ± 0.8 |  |  |  |  |  |  |  |  | 1.01 | equal to or less efficient than aniline |  | solubility [4]: > 2000 mM
Nc1ccccc1N [o-Phenylene-diamine, o-phenylenediamine] | 18.1 ± 0.3 |  |  |  |  |  |  |  | very soluble (>1 M) | 0.74 | equal to or less efficient than aniline | 7.47 | 
Nc1ccc(N)cc1 [p-Phenylene-diamine, p-phenylenediamine] | 29.2 ± 0.7 |  |  |  |  |  |  |  | very soluble (>1 M) | 1.20 | more efficient compared with aniline | 4.63 | 
